TRPC6 activator: mouse TRPC6 channel activation; Q61143; HEK293-TRPC6 membrane potential dye fluorescence; hits give high values; B-score at 10 µM; 0.13% of 310,000 active;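 active = B-score of the integrated fluorescence ratio above library mean plus 3 SD, and starting fluorescence ratio within library mean plus 5 SD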;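 also: higher score means more depolarization so channel activation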
TRPC4 act: TRPC4 (mouse) channel activation; 0.49% of 310,000 active; B-score at 10 µM; Q9QUQ5; HEK293 TRPC4beta/mu-opioid, Fluo4 calcium fluorescence; hits give high values; AID 2237;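 active = B-score above 5 SD of library B-scores, and initial fluorescence ratio not above library mean plus 5 SD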;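 also: positive B-score marks a calcium rise read as TRPC4 activation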
Target sequence (Q9QUQ5 whole entry, looked up): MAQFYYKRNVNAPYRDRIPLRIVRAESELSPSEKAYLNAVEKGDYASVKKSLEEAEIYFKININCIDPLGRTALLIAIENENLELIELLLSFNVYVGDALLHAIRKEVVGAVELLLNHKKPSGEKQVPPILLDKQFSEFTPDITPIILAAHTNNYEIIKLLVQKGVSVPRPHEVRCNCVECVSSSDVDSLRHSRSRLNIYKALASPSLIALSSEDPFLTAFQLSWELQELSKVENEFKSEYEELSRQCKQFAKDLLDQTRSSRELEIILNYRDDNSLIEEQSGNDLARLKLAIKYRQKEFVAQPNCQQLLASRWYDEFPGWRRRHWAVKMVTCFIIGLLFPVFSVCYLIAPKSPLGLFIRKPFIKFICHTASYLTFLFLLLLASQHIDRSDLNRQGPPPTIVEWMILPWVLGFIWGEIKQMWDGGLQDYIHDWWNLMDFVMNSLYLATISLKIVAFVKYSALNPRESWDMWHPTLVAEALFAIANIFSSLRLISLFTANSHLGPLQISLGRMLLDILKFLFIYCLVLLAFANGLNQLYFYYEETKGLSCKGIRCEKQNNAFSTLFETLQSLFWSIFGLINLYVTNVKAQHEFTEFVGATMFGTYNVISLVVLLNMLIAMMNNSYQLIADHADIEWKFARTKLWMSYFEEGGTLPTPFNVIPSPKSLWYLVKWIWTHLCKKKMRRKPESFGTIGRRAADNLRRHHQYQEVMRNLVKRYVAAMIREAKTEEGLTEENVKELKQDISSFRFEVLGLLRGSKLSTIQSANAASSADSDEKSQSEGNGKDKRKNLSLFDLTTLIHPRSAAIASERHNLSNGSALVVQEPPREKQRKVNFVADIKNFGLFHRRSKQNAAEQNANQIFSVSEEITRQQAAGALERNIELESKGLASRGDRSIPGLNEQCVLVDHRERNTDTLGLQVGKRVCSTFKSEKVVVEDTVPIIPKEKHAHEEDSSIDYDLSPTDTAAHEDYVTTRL
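Assay system: HEK293 stable line with TRPC4beta plus mu-opioid receptor. Times: dye 45 min RT, read 110 s. Measured by: kinetic Fluo4 calcium fluorescence. Measure: B score of integrated ratio. Controls: assay buffer as low control, maximal DAMGO as high control.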
TRPC4 potent: allosterically enhances the mouse TRPC4 cation channel | HEK293 TRPC4beta/mu-opioid, DAMGO EC20, Fluo-4 Ca2+ flux; hits give high values | B-score at 10 µM | 0.42% of 310,000 active | AID 2227;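 active = B-score of calcium response area above 5 SD of library B-scores, with initial fluorescence ratio within 5 SD of library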;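 also: B-score of integrated fluorescence ratio over time as area under calcium response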
TRPC6 inh: blocks the mouse TRPC6 cation channel. 1.1% of 310,000 active. Q61143. B-score at 10 µM. HEK293-TRPC6, membrane potential dye, ACh-evoked depolarization; hits give low values. AID 2553;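 active = B-score under library mean minus 3 SD, initial fluorescence not abnormally high, positive integrated signal ratio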;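 also: B-score derived from integrated fluorescence ratio over the kinetic read; more negative B-score means stronger inhibition of depolarization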
TRPC4 inh: TRPC4 (mouse) channel inhibition; AID 2247; 0.39% of 300,000 active; Q9QUQ5; B-score at 10 µM; HEK293 TRPC4beta/mu-opioid, DAMGO-evoked Fluo4 calcium flux; hits give low values;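 active = B-score over 3 SD under the library average, no early fluorescence shift, positive overall ratio signal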
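Assay system: HEK293 cells with stable TRPC4beta plus mu-opioid receptor expression. Dosing: single dose. Measured by: Fluo4 Ca2+ flux fluorescence. Also added: DAMGO in two steps, submaximal then maximal. Read-out: B score from integrated Fluo4 fluorescence ratio.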
TRPC4 sel inh 2: mouse TRPC4 off-target activity of TRPC6 inhibitors, second screen; 42% of 920 active; shares compounds with TRPC6 inh; HEK293 TRPC4/MOR, membrane potential dye fluorescence; channel activated by saturating DAMGO dose; inhibition, % at 10 µM;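 active = compounds whose fluorescence signal differed from control wells by over 3 SD, either direction, in both duplicate plates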
TRPC4 spec: tests whether TRPC6 inhibitors also affect mouse TRPC4; shares compounds with TRPC6 inh; activity change, negative = inhibition, % at 10 µM; HEK293 TRPC4/mu-opioid, membrane potential fluorescence; 61% of 920 active;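 active = rise or fall in signal beyond 3 SD of buffer-only wells in both replicate plates, either sign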;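 also: integrated kinetic ratio of fluorescence range over baseline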
HEK293 MPD ctr 2-1: second check of TRPC6 inhibitor effects in parental HEK293 cells. parental HEK293 membrane potential dye fluorescence; maximal acetylcholine challenge after compound addition. shares compounds with TRPC6 inh. signal change vs control, % at 10 µM. 31% of 920 active;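 active = membrane potential signal moving either way by over 3 SD of the maximum-effect control, in both duplicate plates, meaning non-specific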
HEK293 MPD ctr-1: checks TRPC6 inhibitor effects in parental HEK293 cells; shares compounds with TRPC6 inh; parental HEK293 membrane potential dye fluorescence; membrane potential signal change, % at 10 µM; 60% of 920 active;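 active = membrane potential signal shifting up or down by more than 3 SD of buffer-only wells, on both duplicate plates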
HEK293 MPD ctr-2: checks TRPC6 modulator effects in parental HEK293 cells | membrane potential dye fluorescence | AID 488924 | membrane potential signal change, % at 10 µM | shares compounds with TRPC6 inh | 51% of 2,400 active;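 active = membrane potential signal moves up or down beyond 5 SD from buffer-only wells, on both duplicate plates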
HEK293 MPD ctr 2-2: parental HEK293 nonspecific activity of TRPC6 modulators, second screen | shares compounds with TRPC6 inh | inhibition, % at 10 µM | membrane potential dye fluorescence; after compound, maximal acetylcholine stimulation | 14% of 2,400 active;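 active = membrane potential signal drops by more than 5 SD from the mean control signal, in both duplicate plates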;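 also: plate controls were acetylcholine ECmax control wells for no effect and buffer only wells for full effect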
TRPC4 ctr mod: mouse TRPC4 off-target activity of TRPC6 modulators; 69% of 2,400 active; AID 488927; percent change from control (negative = decrease, positive = increase), % at 10 µM; shares compounds with TRPC6 inh; HEK293 TRPC4/mu-opioid, membrane potential fluorescence;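 active = membrane potential signal moved up or down beyond 5 SD of buffer control wells, in both duplicate plates, actives on both sides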;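 also: plate controls were assay buffer wells for no effect and DAMGO maximal-effect wells for full effect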
TRPC4 ctr inh 2: second selectivity test of TRPC6 modulators against mouse TRPC4. 55% of 2,400 active. HEK293 TRPC4/mu-opioid, membrane potential dye fluorescence; stimulated with maximal-effect DAMGO. shares compounds with TRPC6 inh. inhibition, % at 10 µM;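 active = drop in membrane potential signal beyond 5 SD of the control wells in both duplicate plates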;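 also: TRPC4 counter screen for TRPC6 hits run under conditions tuned for TRPC6 not TRPC4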
TRPC6 block conf: mouse TRPC6 inhibitor confirmation | HEK293-TRPC6, membrane potential dye, ACh-evoked depolarization | 43% of 3,300 active | shares compounds with TRPC6 inh | inhibition, % at 10 µM;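 active = fluorescence ratio falls more than 5 SD below the full-stimulation control mean, in both duplicate runs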;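 also: integrated fluorescence ratio of peak minus minimum over baseline after agonist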
TRPC6 act conf: confirmation of mouse TRPC6 activators; activation, % at 10 µM; shares compounds with TRPC6 inh; 11% of 2,800 active; HEK293-TRPC6 membrane potential dye fluorescence, FDSS; AID 488961;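 active = ratio signal rise beyond 5 SD above unstimulated control wells' mean, seen in both duplicate runs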;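 also: plate controls were buffer EC0 wells for no effect and acetylcholine ECmax response for full effect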
* marks the source's active call; other numbers are inactive results; i = inactive; · = not tested or not shown; + = active, no number. Hits are enriched below; roughly 2.3% of the tested compounds scored in any of these assays.

SMILES	TRPC6 activator	TRPC4 act	TRPC4 potent	TRPC6 inh	TRPC4 inh	HEK293 MPD ctr-2	HEK293 MPD ctr 2-2	TRPC4 ctr mod	TRPC4 ctr inh 2	TRPC6 block conf	TRPC6 act conf	others
Nn1c(COc2ccccc2F)nnc1SCC(=O)NC1CCCCC1	i	i	i	i	i	·	·	·	·	·	·
CN1CCc2c(sc(NC(=O)c3ccc(S(=O)(=O)N4CCOCC4)cc3)c2C(N)=O)C1	i	i	i	-7.59*	i	-258.0%*	i	-51.0%*	35.0%*	i	i
Cc1nc(C)n(C(C)CNS(=O)(=O)c2ccc(C)c(C)c2)n1 (stereo not given)	i	i	i	i	i	·	·	·	·	·	·
CCN(CC)CCCNc1nc2cc(OC)c(OC)cc2c2nc(-c3ccccc3)nn12	i	i	i	i	i	·	·	·	·	·	·
CCOc1ccc(C(=O)O/N=C(\N)c2ccccn2)cc1OCC	i	i	i	-5.86*	i	-94.0%*	i	-22.0%*	i	i	i
COc1ccc(C2/C(=C(/O)c3ccccc3)C(=O)C(=O)N2CCO)cc1 (stereo not given)	i	i	i	i	i	·	·	·	·	·	·
c1ccc(-c2nc3ccccc3[nH]2)nc1	i	i	i	i	i	·	·	·	·	·	·
CCOC(=O)c1ccc2ncc(C(=O)OCC)c(NCCCN3CCOCC3)c2c1	i	i	i	-6.77*	i	·	·	·	·	i	i	TRPC4 sel inh 2=i;TRPC4 spec=-15.6%*;HEK293 MPD ctr 2-1=i;HEK293 MPD ctr-1=-251.0%*
COc1cc(NC(=O)CC2NCCNC2=O)cc(OC)c1 (stereo not given)	i	i	i	-6.14*	i	i	i	i	i	i	i
CC(C)C[C@H](NC(=O)[C@@H]1Cc2ccccc2CN1)C(=O)Nc1ccc(C(C)C)cc1	i	i	i	-5.21*	i	i	i	-12.0%*	68.0%*	i	i
N/C(=N\OC(=O)COc1ccc2ccccc2c1)c1ccncc1	i	i	i	i	i	·	·	·	·	·	·
CSc1ccccc1NC(=O)c1ccccc1N(Cc1ccccc1)S(C)(=O)=O	i	i	i	-5.15*	i	141.5%*	i	29.5%*	i	i	·
CC(=O)Nc1ccc(Nc2nc(C)nc3c2oc2ccccc23)cc1	i	i	i	i	i	·	·	·	·	·	·
CN1CCN(/N=C/c2nc(-c3ccc(Cl)cc3)n3ccccc23)CC1	i	i	i	-5.27*	i	-164.5%*	i	-35.5%*	40.5%*	i	i
Cc1ccc(Nc2nnc(SCC(=O)c3ccc(O)cc3O)s2)cc1	i	i	i	i	i	·	·	·	·	·	·
Cc1ccc(S(=O)(=O)NCCNC(=O)c2ccc(C)nc2)cc1	i	i	i	-6.32*	i	i	i	i	i	i	·
O=c1cc(-c2ccccc2)[nH]n1-c1ccc([N+](=O)[O-])cc1	i	i	i	-7.88*	i	·	·	·	·	66.5%*	i	TRPC4 sel inh 2=i;TRPC4 spec=11.8%*;HEK293 MPD ctr 2-1=i;HEK293 MPD ctr-1=5.7%*
CC1CN(C(=O)CSc2nnc(-c3ccc(Cl)cc3)n2C)CC(C)O1 (stereo not given)	i	i	i	-5.15*	i	i	i	i	i	i	i
COC(=O)c1ccccc1NC(=O)COC(C)=O	i	i	i	i	i	·	·	·	·	·	·
Cc1cc(C)nc(NC(N)=NCCc2c[nH]c3ccccc23)n1	i	i	i	-4.99*	i	-222.5%*	i	-42.5%*	46.0%*	54.5%*	i
COc1ccc(-c2[nH]n(-c3ccc([N+](=O)[O-])cc3)c(=O)c2C=NCCN2CCNCC2)cc1	i	i	i	-6.54*	i	-227.0%*	i	-42.5%*	50.5%*	50.5%*	i
CC(C)(C)c1ccc(S(=O)(=O)N2CCN(C3CCCC3)CC2)cc1	i	i	i	i	i	·	·	·	·	·	·
Cc1cc(NCCCn2ccnc2)n2nc(-c3ccc(Cl)cc3)cc2n1	i	i	i	-11.1*	i	i	100.5%*	20.0%*	54.0%*	54.0%*	i
NC(=O)CSc1nc2ccccc2c(=O)n1CCc1ccccc1	i	i	i	i	i	·	·	·	·	·	·
Cc1cc(C)nc(NC(=NCCc2c[nH]c3ccccc23)NC(=O)Nc2ccc(Cl)cc2)n1	i	i	i	i	i	·	·	·	·	·	·
Cc1ccc(CNc2nc(-c3cccs3)nc3ccccc23)cc1	i	i	i	i	i	·	·	·	·	·	·
Cn1c(-c2c(N)n(CCc3ccccc3)c3nc4ccccc4nc23)nc2ccccc21	i	i	i	-5.74*	-6*	264.0%*	i	55.5%*	79.5%*	i	i
Cc1nc(-c2ccc(NC(=O)c3ccc(Br)o3)cc2)cs1	i	i	i	i	i	·	·	·	·	·	·
COc1ccc2c(c1)c1c3n2CCN(C)C3=NCC1	i	i	i	-12.6*	i	-290.0%*	90.0%*	-43.5%*	46.5%*	58.0%*	i
COc1ccc(COC(=O)c2ccc(Cl)c(S(=O)(=O)N3CC(C)OC(C)C3)c2)cc1 (stereo not given)	i	i	i	i	i	·	·	·	·	·	·
